Each block holds one compound with its values, some of them ahead of it. Peptide text beside a SMILES is read from it.
Experiments:
[1] = MBC of β-AMPs with and without 40% human serum; type: cell-based; settings: MH vs MH with 40% human serum; strain not given
Summary of the method: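 Broth microdilution is run in MH with or without human serum, which is added to the cell suspension at twice the final level. Test compound is taken from 256 µg/mL through 2-fold serial dilutions in triplicate, with 5 × 10^5 cells/mL final, for 18–24 h at 37°C. 5 µL per well is plated on LB agar for 18 h at 37°C. MBC is the lowest concentration with zero growth, median of triplicates.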

Solubility in water = type: physicochemical; settings: lyophilized peptides resuspended in water at 10 mg/mL
[2] = system: E. coli KS272, HM130 and HM130 with trypsin protease; experiment: MBC with and without protease activity; type: cell-based, Escherichia coli; settings: KS272, HM130, HM130 with 160 ng/mL trypsin protease, MH media
Summary of the method: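 E. coli KS272 (parent) and HM130 (cell envelope proteases deleted) are grown overnight at 37°C. Trypsin, where used, is added to the diluted cells at twice the final concentration. Test compound is taken from 256 µg/mL through 2-fold serial dilutions in triplicate, 5 × 10^5 cells/mL final, for 18–24 h at 37°C.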

A. baumannii AB5075 = experiment: Isolation of resistant mutants by subinhibitory serial passage; type: cell-based, Acinetobacter baumannii; settings: subinhibitory serial passage in liquid media over two weeks
[3] = system: A. baumannii AB5075 knockout or overexpression strains; experiment: MIC against knockout or overexpression strains of upregulated genes; type: cell-based, Acinetobacter baumannii; settings: all the upregulated genes tested (Table S1: fold change MIC 1 for each)
Summary of the method: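 Genes for overexpression are cloned via EcoRI/SalI into pMMBEH67 TetR, electroporated into AB5075 and selected on LB with 10 µg/mL tetracycline. […] The MIC is the lowest concentration with no visible growth, by eye, median of triplicates.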

human red blood cells [4] = experiment: Hemolysis; type: cell-based; settings: 2-fold serial dilutions, compared with 1% Triton X-100 (100%); n = 3
human red blood cells [5] = settings: ref Edwards et al., 2016; cited from earlier work

Compound: RGGRLCYCRRRFCVCVGR--- (bicyclic or more) [protegrin-1, reference compound]
Loss of activity (MBC) when 40% human serum was added [1]: no change

Solubility in water (Solubility in water): insoluble in water
Compound: RKCVILCAR-NRRA-CVILCR [SBH-19]

Compound: CC[C@H](C)[C@H](NC(=O)[C@H](CCCCN)NC(=O)[C@@H](NC(=O)[C@H](CC(N)=O)NC(=O)[C@H](C)NC(=O)[C@H](CCCNC(=N)N)NC(=O)[C@H](CCCNC(=N)N)NC(=O)[C@H](CC(N)=O)NC(=O)[C@H](CCCNC(=N)N)NC(=O)[C@H](CCCNC(=N)N)NC(=O)[C@H](C)NC(=O)[C@@H](NC(=O)[C@H](CO)NC(=O)[C@@H](NC(=O)[C@@H](NC(=O)[C@H](CS)NC(=O)[C@H](CCCCN)NC(=O)[C@@H](N)CCCNC(=N)N)C(C)C)[C@@H](C)CC)C(C)C)[C@@H](C)CC)C(=O)N[C@@H](CC(C)C)C(=O)N[C@@H](CS)C(=O)N[C@@H](CC(N)=O)C(N)=O [Symbah-1] (H-RKCVISVARRNRRANIKILCN-NH2; N-terminus assumed)
Loss of activity (MBC) when 40% human serum was added [1]: 8 fold | Change of MBC under each of the conditions tested [2]: ≤ 2 fold | Isolation of resistant mutants (A. baumannii AB5075): no isolates with improved resistance | Effect of gene knockout or overexpression on MIC [3]: no clear effect on MIC | Percent hemolysis of serial dilutions (human red blood cells [4]): very low hemolysis relative to protegrin-1 and tachyplesin-1

Compound: GSKKPVPIIYCNRRTGKCQRM (disulfide) [Thanatin]
Hemolysis previously reported (human red blood cells [5]): very low hemolysis

Reference: article PMC8719016 (iScience, 2021)
